This is an account of results in ChEMBL document CHEMBL1135796, “Inhibition of nNOS activity in rat brain by synthetic kynurenines: structure-activity dependence” (J Med Chem, 2002).

Each structure is given as a SMILES string.

Data set [1] in a line: Compound tested for solubility measured in 3% ethanol:water or in 3% methanol:water; NS is not soluble. Type of data set: ADME. Particulars: buffer.
For data set [2], the target named is Nitric oxide synthase 1 (Rattus norvegicus) (UniProt P29476). Nature of the data set: Neuronal subtype of Neuronal nitric oxide synthase (nNOS) activity tested on Rat Striatal neurones at the concentration of 10e-9 (M). The gist of the method: (§1)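 Rat striatal crude homogenate (supernatant after 1000g, 5 min) as nNOS source. L-[3H]-arginine to L-[3H]-citrulline conversion: 10 µM L-arginine plus 50 nM tracer, H4biopterin, FAD, 0.1 mM CaCl2, pH 7.6. Compounds added over 10 pM–1 mM. Started with NADPH (0.75 mM final), 30 min at 37 °C. Blank omits NADPH. Activity expressed as % of untreated samples. Three experiments in triplicate, four striata each.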

For data set [3] the target is unchanged. Nature of the data set: Neuronal subtype of Neuronal nitric oxide synthase (nNOS) activity tested on Rat Striatal neurones at the concentration of 10e-11 (M). The essentials:
as §1

For data set [4] the target is unchanged. Nature of the data set: Neuronal subtype of Neuronal nitric oxide synthase (nNOS) activity tested on Rat Striatal neurones at the concentration of 10e-5 (M). The gist of the method:
as §1

Data set [5] shares this target. Nature of the data set: Neuronal subtype of Neuronal nitric oxide synthase (nNOS) activity tested on Rat Striatal neurones at the concentration of 10e-3 (M). The gist of the method: as §1
Data set [6] shares this target. Briefly: Neuronal subtype of Neuronal nitric oxide synthase (nNOS) activity tested on Rat Striatal neurones at the concentration of 10e-7 (M). The essentials:
as §1

Data set [7] shares this target. Nature of the data set: Neuronal subtype of Neuronal nitric oxide synthase (nNOS) activity tested on Rat Striatal neurones at the concentration of 0(M). The essentials:
as §1

For data set [8], the target named is Nitric oxide synthase 1 (Rattus norvegicus, UniProt P29476). Nature of the data set: 50% inhibitory concentration against Neuronal nitric oxide synthase (nNOS) activity. The gist of the method:
as §1

Sequence of Nitric oxide synthase 1 (Rattus norvegicus) (P29476 whole entry): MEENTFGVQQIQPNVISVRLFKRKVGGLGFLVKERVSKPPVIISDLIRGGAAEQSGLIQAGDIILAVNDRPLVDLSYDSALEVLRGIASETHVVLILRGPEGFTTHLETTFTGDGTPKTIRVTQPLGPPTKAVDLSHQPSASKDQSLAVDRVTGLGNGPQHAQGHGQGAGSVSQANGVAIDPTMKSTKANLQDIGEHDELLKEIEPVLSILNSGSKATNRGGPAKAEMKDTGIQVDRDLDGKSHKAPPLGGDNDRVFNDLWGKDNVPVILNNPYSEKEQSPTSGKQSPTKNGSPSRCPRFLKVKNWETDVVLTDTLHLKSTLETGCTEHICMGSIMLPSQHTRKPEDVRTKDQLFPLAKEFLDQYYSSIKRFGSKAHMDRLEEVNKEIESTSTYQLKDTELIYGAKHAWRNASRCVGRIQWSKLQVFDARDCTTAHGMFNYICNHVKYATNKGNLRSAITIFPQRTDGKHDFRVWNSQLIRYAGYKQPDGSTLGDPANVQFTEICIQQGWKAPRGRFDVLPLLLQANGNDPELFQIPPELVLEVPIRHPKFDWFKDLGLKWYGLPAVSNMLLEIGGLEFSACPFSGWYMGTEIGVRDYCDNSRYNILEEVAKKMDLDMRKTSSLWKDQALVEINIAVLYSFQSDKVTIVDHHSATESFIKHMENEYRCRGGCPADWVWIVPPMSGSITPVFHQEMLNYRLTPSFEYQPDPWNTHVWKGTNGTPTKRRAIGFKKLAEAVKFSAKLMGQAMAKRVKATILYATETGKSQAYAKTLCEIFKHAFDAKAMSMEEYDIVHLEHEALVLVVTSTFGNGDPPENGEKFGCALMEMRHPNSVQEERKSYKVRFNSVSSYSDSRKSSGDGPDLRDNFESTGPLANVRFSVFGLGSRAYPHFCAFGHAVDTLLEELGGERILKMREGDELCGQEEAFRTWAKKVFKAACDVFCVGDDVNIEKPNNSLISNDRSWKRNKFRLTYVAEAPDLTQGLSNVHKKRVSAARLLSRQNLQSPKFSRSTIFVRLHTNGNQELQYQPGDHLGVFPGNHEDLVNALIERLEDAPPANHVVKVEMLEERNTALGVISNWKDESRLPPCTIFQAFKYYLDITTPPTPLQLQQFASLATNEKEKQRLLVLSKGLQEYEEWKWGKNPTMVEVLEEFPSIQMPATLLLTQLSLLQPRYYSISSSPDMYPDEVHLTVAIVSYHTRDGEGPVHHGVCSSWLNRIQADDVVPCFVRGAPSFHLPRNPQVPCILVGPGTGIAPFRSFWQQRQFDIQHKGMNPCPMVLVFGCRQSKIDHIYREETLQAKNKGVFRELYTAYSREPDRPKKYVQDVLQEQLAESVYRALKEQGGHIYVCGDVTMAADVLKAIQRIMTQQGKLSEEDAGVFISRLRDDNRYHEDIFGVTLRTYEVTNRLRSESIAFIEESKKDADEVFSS
Sequence of Nitric oxide synthase 1 (P29476 whole entry): as above

Consider `CCCC(=O)NC(CCC(=O)c1ccccc1)(C(=O)OCC)C(=O)OCC`, for which the NS result in data set [1] is “Insoluble”.

As for `CCOC(=O)C(CC(=O)c1cccc(OC)c1)(NC(=O)c1ccccc1)C(=O)OCC`, the NS entry in data set [1] is on record as “Insoluble”.

As to `CCOC(=O)C(CC(=O)c1cc(OC)ccc1NCc1ccccc1)(NC(C)=O)C(=O)OCC`, the NS entry in data set [1] is given as “Insoluble”.

Consider `COc1ccc(NCc2ccccc2)c(C(=O)CC(NC(C)=O)C(=O)O)c1` (stereo not given), for which the nNOS activity in data set [2] turned out to be 101%; in data set [3] it was 101%; in data set [4] it was 98.2%; in data set [5], 100%; in data set [6] it was 100%; in data set [7] it was 100%.

For `CCCC(=O)NC(C(=O)OCC)(C(=O)OCC)C(C)C(=O)c1ccccc1` (stereo not given), the NS entry in data set [1] was “Insoluble”.

Take `CCCC(=O)NC(CC(=O)c1cccc(OC)c1)(C(=O)OCC)C(=O)OCC`: the NS result in data set [1] is reported as “Insoluble”.

As a reminder, the IC50 is the concentration at which inhibition is half-maximal. Take `COc1ccc(N)c(C(=O)CC(NC(C)=O)C(=O)O)c1` (stereo not given) [KYNURENIN]: the nNOS activity stood at 73.4% in data set [2]; 78.6% in data set [3]; 64% in data set [4]; 31.5% in data set [5]; 65.8% in data set [6]; 100% in data set [7]. This molecule registered an IC50 in data set [8] of 41 µM.

As to `CCOC(=O)C(CC(=O)c1cccc(OC)c1)(NC(=O)C1CCCCC1)C(=O)OCC`, the NS entry in data set [1] is “Insoluble”.

Consider `CCCC(=O)NC(CC(=O)c1cccc(OC)c1)C(=O)O` (stereo not given), for which the nNOS activity in data set [2] is 101%; in data set [3], 99.9%; in data set [4] it was 99.7%; in data set [5], 105%; in data set [6], 101%; in data set [7], 100%.

Turning to `CCOC(=O)C(CC(=O)c1cc(OC)ccc1N(C)C)(NC(C)=O)C(=O)OCC`, the NS result in data set [1] is “Insoluble”.

For `CCOC(=O)C(CC(=O)c1cccc([N+](=O)[O-])c1)(NC(=O)CC)C(=O)OCC`, the NS entry in data set [1] was “Insoluble”.

Consider `COc1ccc(N(C)C)c(C(=O)CC(NC(C)=O)C(=O)O)c1` (stereo not given), for which the nNOS activity turned out to be 99.9% in data set [2]; 100% in data set [3]; 101% in data set [4]; 99% in data set [5]; 99.6% in data set [6]; 100% in data set [7].

Regarding `CCOC(=O)C(CC(=O)c1cccc([N+](=O)[O-])c1)(NC(C)=O)C(=O)OCC`, the NS result in data set [1] was “Insoluble”.

Regarding `CCOC(=O)C(CC(=O)c1cccc(OC)c1)(NC(=O)C1CC1)C(=O)OCC`, in data set [1], the NS entry was “Insoluble”.

For the molecule `CCCC(=O)NC(CC(=O)c1cc(OC)ccc1N)C(=O)O` (stereo not given), the nNOS activity turned out to be 82.1% in data set [2]; 85.8% in data set [3]; 67.4% in data set [4]; 55% in data set [5]; 77.3% in data set [6]; 100% in data set [7]. Also, the IC50 in data set [8] was more than 1000 µM.

Regarding `CCCC(=O)NC(CC(=O)c1cc(OC)ccc1N)(C(=O)OCC)C(=O)OCC`, in data set [1], the NS result was “Insoluble”.

Consider `C/C=C/C(=O)NC(CC(=O)c1cccc(OC)c1)(C(=O)OCC)C(=O)OCC`, for which the NS result in data set [1] was “Insoluble”.

Turning to `COc1cccc(C(=O)CC(NC(C)=O)C(=O)O)c1` (stereo not given), the nNOS activity in data set [2] amounted to 100%; in data set [3], 92.7%; in data set [4], 103%; in data set [5], 95.7%; in data set [6] it was 87.2%; in data set [7], 100%.
